Source: ChEMBL document CHEMBL3102806, “1,2,4-Triazole/oxime hybrids as new strategy for nitric oxide donors: Synthesis, anti-inflammatory, ulceroginicity and antiproliferative activities” (Eur J Med Chem, 2014)

How the values were obtained:
Type in all cases: functional
MOLT-4 = experiment: Growth inhibition of human MOLT4 cells after 48 hrs by sulforhodamine B assay; conditions: MOLT-4, 48 h
How it was run: (§1)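 NCI 60-cell-line panel (nine tumour subpanels), five-dose format: 10-fold dilutions from 10^-4 to 10^-8 M, 48 h continuous exposure, SRB protein stain. Percent growth at each level is derived from time-zero, untreated control and treated absorbances. GI50 is the concentration where [(Ti−Tz)/(C−Tz)]×100 = 50. Values outside the tested range are reported as above or below the limit.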

HL-60(TB) = experiment: Growth inhibition of human HL-60(TB) cells after 48 hrs by sulforhodamine B assay; conditions: HL-60, 48 h
How it was run: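 NCI 60-cell panel protocol: cells exposed continuously for 48 h to five 10-fold dilutions from 10^-4 to 10^-8 M. Growth estimated by SRB protein staining with time-zero, untreated-control and treated absorbances. Percentage growth computed at each level, and GI50 taken as the concentration giving a 50% lower net protein increase than control cells.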

MDA-MB-468 = experiment: Growth inhibition of human MDA-MB-468 cells after 48 hrs by sulforhodamine B assay; conditions: MDA-MB-468, 48 h; how it was run: as §1
BT-549 = experiment: Growth inhibition of human BT549 cells after 48 hrs by sulforhodamine B assay; conditions: BT-549, 48 h
How it was run: (§2)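 NCI full ~60 cell line panel. Five 10-fold concentrations from 10^-4 to 10^-8 M, 48 h continuous exposure, SRB protein read-out. Time-zero, control and treated absorbances give percentage growth. GI50 is the concentration where [(Ti−Tz)/(C−Tz)]×100 = 50; TGI is where Ti = Tz; LC50 is where [(Ti−Tz)/Tz]×100 = −50.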

MCF7 = experiment: Growth inhibition of human MCF7 cells after 48 hrs by sulforhodamine B assay; conditions: MCF7, 48 h; how it was run: as §1
[1] = Growth inhibition of human RXF393 cells after 48 hrs by sulforhodamine B assay; conditions: RXF 393, 48 h; how it was run: as §1
SN12C = experiment: Growth inhibition of human SN12C cells after 48 hrs by sulforhodamine B assay
How it was run: (§3)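 NCI 60-cell-line panel, five-dose run at 10-fold dilutions from 10^-4 to 10^-8 M, 48 h continuous exposure. Viability by SRB protein stain. Percent growth is taken from time-zero, untreated-control and treated absorbances. GI50 is the concentration giving a 50% lower net protein increase than in control cells. TGI is taken at Ti = Tz, LC50 at a 50% loss of initial protein.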

ACHN = experiment: Growth inhibition of human ACHN cells after 48 hrs by sulforhodamine B assay; how it was run: as §2
786-0 = experiment: Growth inhibition of human 786-0 cells after 48 hrs by sulforhodamine B assay; conditions: 786-0, 48 h; how it was run: as §2
OVCAR-8 = experiment: Growth inhibition of human OVCAR8 cells after 48 hrs by sulforhodamine B assay; conditions: OVCAR-8, 48 h; how it was run: as §1
IGROV-1 = experiment: Growth inhibition of human IGROV1 cells after 48 hrs by sulforhodamine B assay; conditions: IGROV-1, 48 h; how it was run: as §2
UACC-62 = experiment: Growth inhibition of human UACC62 cells after 48 hrs by sulforhodamine B assay; conditions: UACC-62, 48 h; how it was run: as §3
[2] = Growth inhibition of human UACC257 cells after 48 hrs by sulforhodamine B assay; conditions: UACC-257, 48 h; how it was run: as §3
SK-MEL-28 = experiment: Growth inhibition of human SK-MEL-28 cells after 48 hrs by sulforhodamine B assay; conditions: SK-MEL-28, 48 h; how it was run: as §3
M14 = experiment: Growth inhibition of human M14 cells after 48 hrs by sulforhodamine B assay; conditions: M14, 48 h; how it was run: as §1
LOX IMVI = experiment: Growth inhibition of human LOXIMVI cells after 48 hrs by sulforhodamine B assay; how it was run: as §1
SNB-19 = experiment: Growth inhibition of human SNB19 cells after 48 hrs by sulforhodamine B assay; conditions: SNB-19, 48 h; how it was run: as §3
SF-295 = experiment: Growth inhibition of human SF295 cells after 48 hrs by sulforhodamine B assay; conditions: SF-295, 48 h; how it was run: as §1
[3] = Growth inhibition of human SF539 cells after 48 hrs by sulforhodamine B assay; conditions: SF-539, 48 h; how it was run: as §1
SF-268 = experiment: Growth inhibition of human SF268 cells after 48 hrs by sulforhodamine B assay; conditions: SF-268, 48 h; how it was run: as §1
HT-29 = experiment: Growth inhibition of human HT-29 cells after 48 hrs by sulforhodamine B assay; conditions: HT-29, 48 h; how it was run: as §2
[4] = Growth inhibition of human HCC2998 cells after 48 hrs by sulforhodamine B assay; conditions: HCC 2998, 48 h; how it was run: as §2
NCI-H322M = experiment: Growth inhibition of human NCI-H322M cells after 48 hrs by sulforhodamine B assay; how it was run: as §1
NCI-H23 = experiment: Growth inhibition of human NCI-H23 cells after 48 hrs by sulforhodamine B assay; conditions: NCI-H23, 48 h; how it was run: as §1
HOP-62 = experiment: Growth inhibition of human HOP62 cells after 48 hrs by sulforhodamine B assay; conditions: HOP-62, 48 h; how it was run: as §2
[5] = Growth inhibition of human HOP92 cells after 48 hrs by sulforhodamine B assay; conditions: HOP-92, 48 h; how it was run: as §2
[6] = read-out: LC50 (the source's name)

COc1ccc(-c2nnc(SCC(=O)Nc3ccc(/C(C)=N/O)cc3)n2-c2ccccc2)cc1OC
GI50 (MOLT-4): > 100 µM | TGI (MOLT-4): > 100 µM | CC50 (MOLT-4; [6]): > 100 µM | GI50 (HL-60(TB)): > 100 µM | TGI (HL-60(TB)): > 100 µM | CC50 (HL-60(TB); [6]): > 100 µM | GI50 (MDA-MB-468): 16.4 µM | TGI (MDA-MB-468): > 100 µM | CC50 (MDA-MB-468; [6]): > 100 µM | GI50 (BT-549): 13.7 µM | TGI (BT-549): > 100 µM | CC50 (BT-549; [6]): > 100 µM | GI50 (MCF7): > 100 µM | TGI (MCF7): > 100 µM | CC50 (MCF7; [6]): > 100 µM | GI50 [1]: 2.56 µM | TGI [1]: 7.11 µM | CC50 [1, 6]: > 100 µM | GI50 (SN12C): 26.2 µM | TGI (SN12C): > 100 µM | CC50 (SN12C; [6]): > 100 µM | GI50 (ACHN): 8.08 µM | TGI (ACHN): > 100 µM | CC50 (ACHN; [6]): > 100 µM | GI50 (786-0): 14.9 µM | TGI (786-0): > 100 µM | CC50 (786-0; [6]): > 100 µM | GI50 (OVCAR-8): 7.36 µM | TGI (OVCAR-8): > 100 µM | CC50 (OVCAR-8; [6]): > 100 µM | GI50 (IGROV-1): 3.74 µM | TGI (IGROV-1): 29.4 µM | CC50 (IGROV-1; [6]): > 100 µM | GI50 (UACC-62): > 100 µM | TGI (UACC-62): > 100 µM | CC50 (UACC-62; [6]): > 100 µM | GI50 [2]: > 100 µM | TGI [2]: > 100 µM | CC50 [2, 6]: > 100 µM | GI50 (SK-MEL-28): > 100 µM | TGI (SK-MEL-28): > 100 µM | CC50 (SK-MEL-28; [6]): > 100 µM | GI50 (M14): 97.4 µM | TGI (M14): > 100 µM | CC50 (M14; [6]): > 100 µM | GI50 (LOX IMVI): > 100 µM | TGI (LOX IMVI): > 100 µM | CC50 (LOX IMVI; [6]): > 100 µM | GI50 (SNB-19): 6.43 µM | TGI (SNB-19): > 100 µM | CC50 (SNB-19; [6]): > 100 µM | GI50 (SF-295): 3.39 µM | TGI (SF-295): 37.7 µM | CC50 (SF-295; [6]): > 100 µM | GI50 [3]: 4.77 µM | TGI [3]: 38.8 µM | CC50 [3, 6]: > 100 µM | GI50 (SF-268): 3.07 µM | TGI (SF-268): 20.3 µM | CC50 (SF-268; [6]): > 100 µM | GI50 (HT-29): > 100 µM | TGI (HT-29): > 100 µM | CC50 (HT-29; [6]): > 100 µM | GI50 [4]: > 100 µM | TGI [4]: > 100 µM | CC50 [4, 6]: > 100 µM | GI50 (NCI-H322M): 4.41 µM | TGI (NCI-H322M): > 100 µM | CC50 (NCI-H322M; [6]): > 100 µM | GI50 (NCI-H23): 12.9 µM | TGI (NCI-H23): > 100 µM | CC50 (NCI-H23; [6]): > 100 µM | GI50 (HOP-62): 2.06 µM | TGI (HOP-62): 6.8 µM | CC50 (HOP-62; [6]): > 100 µM | GI50 [5]: 2.12 µM | TGI [5]: 6.42 µM | CC50 [5, 6]: > 100 µM
